High-throughput results as filed in PubChem BioAssay.
Compounds with a hit are over-represented: about 2.5% of the library has one in this group of screens.
MsrA inh: inhibits bovine methionine sulfoxide reductase A. inhibition, % at 15.5 µM. 360,000 compounds, 0.75% hits. AID 651718. purified bovine MsrA, absorbance read-out; in the data active = inhibition above about 4.5%
MsrA act: activators of bovine methionine sulfoxide reductase A; AID 602163; purified bovine MsrA, absorbance read-out; 360,000 compounds, 0.3% hits; activation, % at 10.6 µM; in the data active = activation above about 7.5%
GalR3 antag: blocks the human galanin receptor 3. inhibition, % at 3 µM. 360,000 compounds, 0.44% hits. AID 651719. HEK293 GalR3-CNG cAMP membrane potential fluorescence; galR3 body fused to GalR1 C-terminus. O60755;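 active = inhibition above the screen-wide average plus 3 SD, cut at about 13% in these data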;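 note: forskolin and galanin both at EC90 stimulate the cells; cAMP rise reported by CNG channel membrane potential dye signal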
NR2E3 ag-1: agonists of human NR2E3 nuclear receptor. inhibition of corepressor binding, % at 3.98 µM. Q9Y5X4. CHO-S Gal4-NCOR/VP16-NR2E3 two-hybrid, luciferase. 360,000 compounds, 0.35% hits. AID 602229;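 active = inhibition above the mean of all tested compounds plus 3 SD, cut at about 70% in these data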;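 note: higher means lower luciferase signal from less NR2E3 corepressor binding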
Target sequence (Q9Y5X4 whole entry, looked up, the tested form may be a part): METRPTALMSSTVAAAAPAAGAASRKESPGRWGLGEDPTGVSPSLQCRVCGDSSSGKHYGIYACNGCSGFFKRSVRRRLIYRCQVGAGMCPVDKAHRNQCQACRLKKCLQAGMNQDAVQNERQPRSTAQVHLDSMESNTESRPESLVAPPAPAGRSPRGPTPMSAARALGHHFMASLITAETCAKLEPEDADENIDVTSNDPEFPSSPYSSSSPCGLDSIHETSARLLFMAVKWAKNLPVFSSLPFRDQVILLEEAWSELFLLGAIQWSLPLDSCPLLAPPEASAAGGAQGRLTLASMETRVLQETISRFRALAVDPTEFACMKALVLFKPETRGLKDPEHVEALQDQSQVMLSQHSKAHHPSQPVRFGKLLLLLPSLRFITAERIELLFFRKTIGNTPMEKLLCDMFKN
NadD block: NadD (S. aureus) enzyme inhibition; purified NadD enzyme, colorimetric absorbance read-out; inhibition, % at 20 µM; 360,000 compounds, 0.78% hits; in the data active = inhibition above about 26%
NR2E3 ag-2: agonists of human nuclear receptor NR2E3; Q9Y5X4; GST-NR2E3/biotin-RetCOR TR-FRET, 1536-well; inhibition of corepressor binding, % at 4.78 µM; 320,000 compounds, 0.12% hits; AID 2300;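 active = percent inhibition above the cutoff of mean plus 3 SD of all tested compounds, set per screening campaign, cut at about 20% in these data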
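Assay system: NR2E3–RetCOR corepressor complex. Quantity: 1.35 nM GST-NR2E3. Buffer or medium: pH 7.5 Tris-based buffer. Reagent: biotinylated RetCOR corepressor at 7 nM final. Schedule: 5 h at 4 °C. Detection: TR-FRET, emission read at 617 and 671 nm. Replicates: one well per compound, singlicate testing.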
NadD conf: NadD (S. aureus) inhibition, single concentration confirmation | 2,000 compounds, 13% hits | shares compounds with NadD block | inhibition, % at 20 µM | purified S. aureus NadD, colorimetric enzyme assay; in the data active = inhibition mostly above about 42%, no sharp cut-off; inactive = mostly below about 42%
Of the large screens only hits and unclear results are named; the others gave an inactive call (follow-up assays come after a bar, where shown).

CCCN(CCC)S(=O)(=O)c1ccc(C(=O)Nc2nnc(-c3cc(OC)cc(OC)c3)o2)cc1	NadD block 58 (no result: MsrA inh, GalR3 antag) | NadD conf inactive
CC(C)C[C@H]1CNC(=S)N1C[C@H]1CCCN1C[C@H](Cc1ccccc1)N1C[C@H](Cc2ccc(O)cc2)N(CC2CCCCCC2)C1=S	NadD block 42.3 (no result: NR2E3 ag-2) | NadD conf inactive
CCN(CC)C(=O)CSc1nc2ccccc2c(=O)n1-c1cccc(OC)c1	none
Fc1cccc(F)c1-c1nc(-c2ccncc2)no1	none
Cc1nn(-c2ccccc2)c(C)c1C(=O)OCC(=O)N1CCN(S(=O)(=O)c2ccccc2)CC1	none
S=C(NNc1ccnc2cc(Cl)ccc12)Nc1ccc(Cl)cc1Cl	NadD block 30 | NadD conf inactive
Nc1[nH]c(C(=O)c2ccccc2)c(-c2ccccc2Br)c1C(=O)NCCc1c[nH]c2ccccc12	NadD block 43 (no result: NR2E3 ag-2) | NadD conf inactive
CCCCC1(CC(=O)OCC)SCCN1C(N)=O (stereo unspecified)	none (no result: NR2E3 ag-2)
O=C(O)CN1C(=O)/C(=C\c2cccc(OCc3ccccc3F)c2)SC1=S	none
COc1ccc(N(CC(=O)N/N=C/c2ccc(-c3ccc([N+](=O)[O-])cc3)o2)S(=O)(=O)c2ccc(C)cc2)cc1	NadD block 42 | NadD conf inactive
Cc1ccc(/C(O)=C2/C(=O)C(=O)N(c3ccccn3)C2c2ccc(F)cc2)cc1 (stereo unspecified)	none
Cc1cc2[nH]c(=O)c(=O)[nH]c2cc1S(=O)(=O)N1CCN(c2cccc(C(F)(F)F)c2)CC1	NadD block 31 | NadD conf 50
COc1ccc(-c2coc3cc4oc(=O)cc(-c5ccccc5)c4cc23)cc1F	none
COc1ccc(-c2csc(/C(C#N)=C\c3ccc(O)c([N+](=O)[O-])c3)n2)cc1OC	NadD block 27 | NadD conf inactive
CCOC(=O)c1sc(NC(=O)c2cc(-c3ccc(C)cc3)nc3ccccc23)c(C#N)c1C	NadD block 41.9 | NadD conf inactive
Cc1cc(C(=O)COC(=O)c2ccc(N)c([N+](=O)[O-])c2)c(C)n1Cc1ccc2c(c1)OCO2	none
O=C(NCC1CC1)c1ccc2sc([C@H]3C[C@H](O)[C@@H](CO)O3)nc2c1	none (no result: NR2E3 ag-2)
CCOc1ccc(NC(=O)c2ccc(NC(=O)CSc3nc4ccccc4c(=O)[nH]3)cc2)cc1	NadD block 43 | NadD conf inactive
CCCCC(CC)C(=O)Nc1cc(C(=O)NCCC)ccc1N1CCC2(CC1)CC(c1cccc(Br)c1)=NO2 (stereo unspecified)	NadD block 31 | NadD conf inactive
CC/C(C)=N/Nc1nc(-c2cc3cccc(OC)c3oc2=O)cs1	NadD block 51 | NadD conf inactive
Cc1cc(C)n2nc(C(=O)N/N=C/c3c4ccccc4cc4ccccc34)nc2n1	NadD block 29 | NadD conf inactive
Cc1cccc(-c2nnn3c2nc(NCCc2ccc(S(N)(=O)=O)cc2)c2ccccc23)c1	NadD block 34 | NadD conf inactive
CC1(C(=O)Nc2cccc3ncccc23)CCN1C(=O)Cc1ccc(-c2ccccc2)cc1 (stereo unspecified)	none (no result: NR2E3 ag-2)
CCCCCCn1c(CN2CCN(CCO)CC2)nc2c1c(=O)n(C)c(=O)n2C	none (no result: GalR3 antag)
COC(=O)C1C/C(=N\NS(=O)(=O)c2ccc(C)cc2)c2ccccc2C1 (stereo unspecified)	none
CCN1C(=O)/C(=C\c2ccc(-c3cccc(C(=O)OC)c3)o2)SC1=Nc1ccc(C(=O)O)cc1	none (no result: MsrA act, NR2E3 ag-1, NadD block)
COc1ccc2cc3[n+](cc2c1O)CCc1cc2c(cc1-3)OCO2	NadD block 41 (no result: NR2E3 ag-2) | NadD conf inactive
Cc1oc2c(CN3CCCCC3)c(O)ccc2c(=O)c1-c1ccc(Br)cc1	none
O=C(COC(=O)c1ccc2c(c1)OCO2)NC1CCCCC1	none (no result: NR2E3 ag-2)
COc1ccc2oc(C(=O)Nc3nc(-c4ccccn4)cs3)c(C)c2c1	NadD block 34 | NadD conf inactive
CCOc1ccc(-c2cc(C(=O)NCCCn3ccnc3)c3ccccc3n2)cc1	none
